Screening results: PubChem BioAssay, several laboratories
IEC-6 tox = counter-screen for KLF5 inhibitors: cytotoxicity in IEC-6 cells | IEC-6 cytotoxicity, luminescence viability | inhibition, % at 5 µM | 290,000 compounds, 0.78% hits | AID 1825; in the data active = inhibition above about 22%;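 note: 0% = plate median of test compound wells and 100% = cytotoxic reference compound wells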
Ba/F3 V617F tox = reduce viability of Ba/F3 cells dependent on JAK2V617F; AID 1446; Ba/F3 EpoR-JAK2V617F viability, ATP luminescence; inhibition, % at 5.6 µM; 220,000 compounds, 1.1% hits;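 active = inhibition above the campaign mean plus 3 SD over all tested compounds, cut at about 24% in these data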;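 note: cytokine-independent growth of Ba/F3 cells driven by EpoR plus mutant JAK2; 0% = DMSO-treated cells and 100% = JAK inhibitor I control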
b-catenin transl = beta-catenin nuclear translocation modulation. nuclear translocation activity, % at 5 µM. HeLa beta-catenin nuclear translocation, immunofluorescence imaging. 190,000 compounds, 0.3% hits;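 active = nuclear translocation activity above 50% at 5 µM, with a well cell count of 50 or more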;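 note: per-cell ratio of nuclear to cytoplasmic median beta-catenin stain intensity; plate controls were DMSO negative control for no effect and GSK-3 inhibitor IX positive control for full effect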
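Technique: fluorescence imaging of beta-catenin antibody stain plus DAPI / Material: human HeLa cell line / Incubation: compound treatment 24 h, 37°C, 5% CO2 / Read-out basis: % activation of per-cell nuclear versus cytoplasmic median beta-catenin signal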
BaF3 tox = counter-screen for JAK2V617F inhibitors: parental Ba/F3 viability inhibitors; CellTiter-Glo ATP luminescence; 220,000 compounds, 1.1% hits; inhibition, % at 5.6 µM;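 active = inhibition above a per-campaign cutoff, the mean inhibition of all tested compounds plus 3 SD, cut at about 27% in these data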;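 note: 0% = DMSO wells and 100% = JAK Inhibitor I control wells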
MT stabilizer = stabilizes microtubules in HeLa cells. HeLa tubulin immunostaining HCS, 24 h; share of cells brighter than vehicle mean+2SD. AID 2205. 200,000 compounds, 0.83% hits. % tubulin-high responders, % at 10 µM;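 active = plate Z-score above 3 for both tubulin-high and condensed-nucleus cell shares, with cell loss under 80%, at 10 µM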;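 note: anti alpha tubulin signal scored within the nucleus-defined area of each cell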
KLF5 inhibitor = suppresses KLF5 promoter-driven expression. inhibition, % at 5 µM. DLD-1 KLF5 promoter-luciferase reporter, luminescence. 290,000 compounds, 0.23% hits;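 active = inhibition above a per-plate limit of that plate's mean compound inhibition plus 3 SD, cut at about 60% in these data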;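 note: 0% = DMSO wells and 100% = LY294002 at 200 µM; higher means less KLF5 promoter-driven luciferase light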
An asterisk follows results filed as active; x = no result given. Sampled rows, rich in hits. Any-hit rate of the full collection: about 2.1%.

SMILES | IEC-6 tox | Ba/F3 V617F tox | b-catenin transl | BaF3 tox | MT stabilizer | KLF5 inhibitor
CC1(C)CC(=O)C(C(=S)Nc2ccccc2)=C(NCCN2CCOCC2)C1 | -6 | 0 | -1 | 35* | 2 | -15
CC1CCCN(CCOc2cccc(Oc3ccccc3)c2)C1 (centres undefined) | -5 | x | x | x | x | -30
Cc1ccc(Cl)cc1N1CCN(c2cccc[n+]2C)CC1 | 0 | 82* | -4 | 65* | 1 | -10
CC(=O)Oc1ccc(C(=O)O)cc1OC(C)=O | -5 | -3 | 2 | -2 | 3 | 5
COc1ccc(N2CC(O)(c3ccc(C)cc3)[N+]3=C2CCCC3)cc1 (centres undefined) | 5 | 45* | -1 | 50* | 1 | -16
O=C(NCCCCNC(=O)c1cccnc1Cl)c1cccnc1Cl | 0 | x | x | x | x | -19
COc1cccc(/C=C/C(=O)c2ccc(NC3=NCCCS3)cc2)c1 | 8 | -3 | 10 | 1 | 16* | -8
NC(=O)c1ccc[n+](CC(=O)c2ccc(NC(=O)c3ccccc3)cc2)c1 | 4 | x | x | x | x | -25
CC(C)(C)NC(=O)CN(CC1CCCO1)C(=O)CNS(=O)(=O)c1ccc(F)cc1 (centres undefined) | 3 | x | x | x | x | -21
O=C(N/N=C/c1ccc2c(c1)OCO2)c1cc(-c2ccccc2)nc2ccccc12 | -1 | 3 | 1 | 9 | 29* | -18
C=CCN1C(=O)N(c2ccc(F)cc2)C(=O)C1CC(=O)Nc1ccc(Cl)cc1 (centres undefined) | -3 | 1 | 2 | 0 | x | -18
CCOC(=O)C1=C(Cc2ccc(OC)cc2)C(=O)c2ccccc2C1=O | 2 | 1 | 2 | 0 | 45* | 15
COc1ccc(CNC(=O)CN2CCC(NC(=O)c3ccc(OC)cc3)CC2)cc1 | -4 | x | x | x | x | -6
O=C(Nc1ccc(S(=O)(=O)N2CCCCC2)cc1)c1ccc(CN2CCc3ccccc3C2)cc1 | 12 | 30* | 4 | 34* | 2 | 48
COc1cc(S(=O)(=O)NCCCn2ccnc2)ccc1F | 4 | x | x | x | x | -28
Cc1ccccc1/C=N/Nc1nc2ccccc2[nH]1 | 7 | 5 | 0 | 9 | 6 | -15
CSC1=NC(C(Cl)(Cl)Cl)N=C(c2ccccc2)N1 (centres undefined) | -1 | 4 | 75* | 13 | 15* | -1
CC(=NCc1cccc(Cl)c1)c1nc(-c2ccco2)oc1O | 1 | 53* | -3 | 49* | 6 | 12
Cc1c(N=NC2=C(O)CC(C)(C)CC2=O)c(=O)n(-c2ccccc2)n1C | -1 | -2 | 1 | 7 | 3 | -14
O=C(c1cccc([N+](=O)[O-])c1)N1CCN(S(=O)(=O)N2CCCCC2)CC1 | -8 | x | x | x | x | 16
COc1ccc(CCNC(=O)CN2CCC(C)CC2)cc1OC | -1 | 1 | 0 | 9 | 1 | -19
FC(F)(F)c1cc(N2CCOCC2)nc(-c2ccccc2)n1 | -3 | -1 | 0 | 6 | 2 | -13
COc1ccc2nc3oc(C(=O)N4CCN(c5cccc(C(F)(F)F)c5)CC4)cc3cc2c1 | -6 | -1 | 19 | 1 | 13* | -12
COc1ccc(C2C3=C(CCCC3=O)Nc3nc(-c4cc(OC)c(OC)c(OC)c4)nn32)cc1OC (centres undefined) | 1 | 0 | -2 | 93* | 6 | -25
CCCCOc1ncnc2c1[nH]c1ccccc12 | 4 | 0 | -3 | 35* | 5 | -23
SMILES | IEC-6 tox | Ba/F3 V617F tox | b-catenin transl | BaF3 tox | MT stabilizer | KLF5 inhibitor
CC(C)(C)[C@]1(O)CCN2C[C@H]3c4ccccc4CCc4cccc(c43)[C@@H]2C1 | -1 | -3 | -3 | 14 | 2 | -6
COC(=O)C1=C(C)NC(C)=C(C(=O)OC)C1c1cc2ccc(C)cc2[nH]c1=O | 3 | 4 | 0 | 8 | 31* | -35
COC(=O)C1=C(C)NC(C)=C(C(=O)OC)C1c1ccccc1OCc1c(C)no[n+]1[O-] | 15 | 32* | -2 | 35* | 4 | -14
CC(=O)Oc1c(-c2ccc(Br)o2)oc2ccccc2c1=O | -7 | x | x | x | x | -15
O=C(O)c1ccccc1C(=O)Nc1ccc(Oc2ccc3ccccc3c2)cc1 | 14 | 46* | 1 | 38* | 4 | -28
CCC(C)c1ccc(NC(=O)C2CCCN(c3ncccn3)C2)cc1 (centres undefined) | 3 | -1 | 2 | 2 | 36* | -19
CCC(=O)NC(Cc1ccccc1)c1ccc2c(c1)OCCCO2 (centres undefined) | -3 | 39* | 0 | 31* | 4 | -36
Cc1ncc(C[n+]2csc(CCOC(=O)CC34CC5CC(CC(C5)C3)C4)c2C)c(N)n1 | 7 | 2 | -2 | 3 | 2 | -14
O=c1c2ccccc2nnn1Cc1ccc2ccccc2c1 | 3 | 2 | -2 | 89* | 3 | -8
O=C(Oc1c(CN2CCOCC2)cc(Cl)c2cccnc12)c1ccccc1 | 26* | -3 | -2 | 0 | 1 | -15
CCC(=O)NC(c1ccccc1OC)c1ccc2cccnc2c1O (centres undefined) | 19 | 61* | -3 | 68* | 1 | 35
O=C(OCc1nc2ccccc2s1)C1CCN(S(=O)(=O)c2cccs2)CC1 | -1 | 2 | -3 | 96* | 5 | -37
CC(C)CN=C(NS(=O)(=O)c1ccccc1)C(Cl)(Cl)Cl | -3 | 6 | 52* | 0 | 6 | -13
CN1/C(=C/C(=O)C2CC2)C(C)(C)c2ccccc21 | -3 | -1 | 3 | 41* | 3 | -7
CC[N+]1=CN(c2ccccc2)C(C)=CC1(C)C | -2 | 40* | x | 52* | 4 | -17
Cc1ccc(NC(=S)N(CCCN2CCN(C)CC2)Cc2cccs2)cc1 | 0 | 19 | -3 | 17 | 2 | -10
COc1cccc(Cn2c(NCc3ccccn3)nc3c2c(=O)n(C)c(=O)n3C)c1 | 2 | 1 | x | 1 | 3 | -12
CCOC(=O)/C=c1\s/c(=C\c2ccccc2C)c(=O)n1CC(=O)NCc1ccc2c(c1)OCO2 | 3 | 3 | 5 | 9 | 22* | -10
Cn1cc(CC(=O)Nc2cccc(C#N)c2)c2ccccc21 | -1 | -2 | 0 | 7 | 2 | 1
Nc1c(C(=O)Nc2ccc(S(=O)(=O)N3CCCC3)cc2)sc2nc3cc4c(cc3cc12)CCC4 | -7 | -6 | 2 | 1 | 28* | -18
NS(=O)(=O)c1ccc(CCNC(=O)c2cccc(OC(F)F)c2)cc1 | 3 | 3 | 0 | 4 | 4 | -16
CCCCOc1ccccc1NC(=O)Cn1c(-c2nonc2N)nc2ccccc21 | 1 | 2 | 0 | 9 | 27* | 19
Cc1cc(C)cc(C(=O)NC(=S)Nc2ccc(Cc3ccncc3)cc2)c1 | 1 | 3 | -2 | 4 | 12* | 2
Cc1ccc(-n2c(=O)[nH]c3ncccc3c2=O)cc1 | 5 | 2 | 0 | 6 | 2 | 0
Nn1c(Nc2ccccc2)nc2sc3c(c2c1=O)CCC3 | 22* | -4 | -4 | -1 | 5 | -36
CS(=O)(=O)Nc1nc2n(n1)C(c1ccccc1)CC(c1ccccc1)N2 (centres undefined) | 0 | -1 | 1 | 1 | x | 15
COc1ccc(NC(=O)c2cccc(S(=O)(=O)N3CCOCC3)c2)cc1 | 4 | x | x | x | x | -21
COc1ccc(-n2cc(-c3ccc(Br)cc3)[nH]c2=S)cc1 | -6 | -3 | -4 | 5 | 3 | -25
COc1coc(C(O)CN)cc1=O (centres undefined) | 1 | 6 | x | 8 | 3 | -14
